Experimental data as given in ChEMBL document CHEMBL1135484, “Structural features of azidopyridinyl neonicotinoid probes conferring high affinity and selectivity for mammalian alpha4beta2 and Drosophila nicotinic receptors” (J Med Chem, 2002).

How the values were obtained:
[1] = target: Neuronal acetylcholine receptor; alpha4/beta2; assay: Potency to displace [3H]nicotine binding to Nicotinic acetylcholine receptor alpha4-beta2 immuno-isolated from M10 cells; assay type: cell-based, Gallus gallus
[2] = Potency to displace [3H]IMI binding to Nicotinic acetylcholine receptor from Drosophila head membranes; design: species or system Drosophila melanogaster
Summary of the method: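 Drosophila head membranes as receptor source, competition against [3H]IMI binding; IC50 (concentration giving 50% inhibition of specific binding) fitted by iterative nonlinear least-squares regression.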

Drosophila melanogaster = assay: Selectivity ratio of Ki of Nicotinic acetylcholine receptor of Drosophila to Nicotinic acetylcholine receptor alpha4-beta2

[N-]=[N+]=Nc1cc(Cn2ccnc2N[N+](=O)[O-])cnc1Cl
Ki [1]: 300 nM
Ki [2]: 13 nM
Selectivity (Drosophila melanogaster): 23

[N-]=[N+]=Nc1cncc(Cn2ccnc2N[N+](=O)[O-])c1
Ki [1]: 5400 nM
Ki [2]: 540 nM
Selectivity (Drosophila melanogaster): 10

[N-]=[N+]=Nc1cncc(Cn2ccsc2=N)c1
Ki [1]: 8.3 nM
Ki [2]: 7200 nM
Selectivity (Drosophila melanogaster): 867

[N-]=[N+]=Nc1cc(Cl)ncc1Cn1ccsc1=N
Ki [1]: 110 nM
Ki [2]: 3200 nM
Selectivity (Drosophila melanogaster): 29

O=[N+]([O-])/N=c1\sccn1Cc1ccc(Cl)nc1
Ki [1]: 170 nM
Ki [2]: 0.35 nM
Selectivity (Drosophila melanogaster): 486

[N-]=[N+]=Nc1cc(Cn2ccs/c2=N\[N+](=O)[O-])cnc1Cl
Ki [1]: 170 nM
Ki [2]: 3.9 nM
Selectivity (Drosophila melanogaster): 44

[N-]=[N+]=Nc1cc(Cn2ccsc2=N)cnc1Cl
Ki [1]: 0.47 nM
Ki [2]: 750 nM
Selectivity (Drosophila melanogaster): 1600

Clc1ccc(C2CC3CCC2N3)cn1 (stereo unspecified) [EPIBATIDINE]
Ki [2]: 220 nM

N#C/N=c1\sccn1Cc1ccc(Cl)nc1 [THIACLOPRID OLEFIN]
Ki [1]: 120 nM
Ki [2]: 1.4 nM
Selectivity (Drosophila melanogaster): 86

N=C1NCCN1Cc1ccc(Cl)nc1 [DESNITROIMIDACLOPRID]
Ki [1]: 2.2 nM
Ki [2]: 800 nM
Selectivity (Drosophila melanogaster): 364

[N-]=[N+]=Nc1ccncc1Cn1ccsc1=N
Ki [1]: 820 nM
Ki [2]: 30000 nM
Selectivity (Drosophila melanogaster): 36

CN1CCC[C@H]1c1cccnc1 [NICOTINE]
Ki [2]: 2000 nM

O=[N+]([O-])/N=C1\NCCN1Cc1ccc(Cl)nc1 [IMIDACLOPRID]
Ki [2]: 2.2 nM
Selectivity (Drosophila melanogaster): 327

[N-]=[N+]=Nc1cc(CN2CCN=C2N)cnc1Cl
Ki [1]: 2.6 nM
Ki [2]: 5700 nM
Selectivity (Drosophila melanogaster): 2190

[N-]=[N+]=Nc1cc(Cl)ncc1Cn1ccnc1N[N+](=O)[O-]
Ki [1]: 16900 nM
Ki [2]: 460 nM
Selectivity (Drosophila melanogaster): 37

[N-]=[N+]=Nc1ccncc1Cn1ccnc1N[N+](=O)[O-]
Ki [1]: 95800 nM
Ki [2]: 3600 nM
Selectivity (Drosophila melanogaster): 27

O=[N+]([O-])Nc1nccn1Cc1ccc(Cl)nc1 [DEHYDROIMIDACLOPRID]
Ki [1]: 470 nM
Ki [2]: 0.85 nM
Selectivity (Drosophila melanogaster): 553

N=c1sccn1Cc1ccc(Cl)nc1
Ki [1]: 0.39 nM
Ki [2]: 100 nM
Selectivity (Drosophila melanogaster): 256

[N-]=[N+]=Nc1cc(CN2CCN/C2=N\[N+](=O)[O-])cnc1Cl [5-AZIDOIMIDACLOPRID]
Ki [2]: 24 nM
Selectivity (Drosophila melanogaster): 14

N#C/N=c1\sccn1Cc1cnc(Cl)c(N=[N+]=[N-])c1
Ki [1]: 120 nM
Ki [2]: 28 nM
Selectivity (Drosophila melanogaster): 4.3

O=[N+]([O-])NC1=NCCN1Cc1ccc(Cl)nc1 [IMIDACLOPRID]
Ki [1]: 720 nM

[N-]=[N+]=Nc1cc(CN2CCNC2=N[N+](=O)[O-])cnc1Cl [5-AZIDOIMIDACLOPRID]
Ki [1]: 340 nM
